Experimental data pooled from the literature.
Lines come from different studies, so protocols differ.
Target: Dual specificity tyrosine-phosphorylation-regulated kinase 3 (DYRK3, Homo sapiens, UniProt O43781)

Compound	effect on	mode	method	tested at	measurement	result
Cc1cc(NC(=O)c2cccc3cc(-c4cccc5[nH]nc(N)c45)ccc23)ccc1F	enzyme activity	inhibitor	–	0.1 µM	activity vs control	105%
O=C(O)c1ccc2c(c1)nc(Nc1cccc(F)c1)c1ncncc12	enzyme activity	inhibitor	radiometric	1 µM	remaining activity	9%
O=C1Nc2ccc(Cl)cc2C1=Cc1cc(Cl)c(O)c(Cl)c1	cell-free assay	–	–	0.5 µM	remaining signal	91.8%
CN(c1ncccc1CNc1nc(Nc2ccc3c(c2)CC(=O)N3)ncc1C(F)(F)F)S(C)(=O)=O	enzyme activity	inhibitor	–	1 µM	inhibition	66.8%
Nc1nc(Nc2ccccc2)sc1C(=O)c1c(F)cccc1F	enzyme activity	inhibitor	–	10 µM	remaining activity	83%
COc1cc(Nc2cnc(C#N)c(O[C@H](C)CN(C)C)n2)ncc1-c1cnn(C)c1	enzyme activity	inhibitor	radiometric	1 µM	remaining activity	98%
COc1cc2ncnc(Nc3ccc(Oc4ccccc4)cc3C)c2cc1OC	enzyme activity	inhibitor	–	1 µM	inhibition	1%
O=C(O)c1ccc2c(c1)nc(NCCc1cccc(Cl)c1)c1ncncc12	enzyme activity	inhibitor	radiometric	1 µM	remaining activity	37%
CCCS(=O)(=O)Nc1ccc(F)c(C(=O)c2c[nH]c3ncc(-c4ccc(Cl)cc4)cc23)c1F	enzyme activity	inhibitor	–	1 µM	inhibition	< 10%
O=C(O)c1ccc2c(c1)nc(NCCc1cccc(F)c1)c1ncncc12	enzyme activity	inhibitor	radiometric	1 µM	remaining activity	17%
Cn1cnc(Br)c1C1=CN(c2ncnc3[nH]cnc23)CCS1	enzyme activity	inhibitor	radiometric	50 nM	inhibition	49.8%
COc1cc(-c2cc(-c3ccc(N4CCNCC4)cc3)cnc2C)cc(OC)c1OC	enzyme activity	inhibitor	–	1 µM	inhibition	1%
O=C(O)c1ccc2c(c1)nc(NCc1ccccc1)c1ccncc12	enzyme activity	inhibitor	radiometric	1 µM	remaining activity	21%
O=C1NC(=O)c2cc(Nc3ccc(F)cc3)c(Nc3ccc(F)cc3)cc21	cell-free assay	–	–	0.5 µM	remaining signal	97.1%
